Assay results published in ChEMBL document CHEMBL4689842, “EUbOPEN Chemogenomics Library wave 1” (2021).

Legend:
Assay type in all cases: toxicity, cell-based
[1] = system: Fibroblast; assay: Incucyte cell viability with human fibroblast; conditions: 10 µM, compound concentration 10 uM; further: filed as whole numbers so only -1 and 0 and 1 occur
[2] = system: HEK-293T; assay: Incucyte cell viability with HEK293T; conditions: human, 10 µM, compound concentration 10 uM; further: filed as whole numbers so only -1 and 0 and 1 occur
[3] = system: U2OS; assay: Incucyte cell viability with U2OS; conditions: human, 10 µM, compound concentration 10 uM; further: filed as whole numbers so only -1 and 0 and 1 occur
[4] = system: U2OS; assay: Multiplex assay against U2OS; conditions: human
Method in brief: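 At seeding, live cells were stained with Hoechst33342, BioTracker Green Microtubule Cytoskeleton Dye, MitoTracker Red and Annexin V Alexa Fluor 680. After compound addition they were imaged on a CQ1 microscope at 37°C and 5% CO2, and CellPathfinder machine-learning gating sorted them into Hoechst high-intensity objects or normal cells, with normal cells further split into healthy, pyknosed or fragmented nuclei and pyknosed cells into mitotic or apoptotic. Tubulin, mitochondrial-mass and membrane-permeability phenotypes are given as per cents of cells with healthy nuclei.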

[5] = 0 h, replicate number 1, timepoint 0 hours
[6] = 6 h, replicate number 1, timepoint 6 hours
[7] = 12 h, replicate number 1, timepoint 12 hours
[8] = 18 h, replicate number 1, timepoint 18 hours
[9] = 24 h, replicate number 1, timepoint 24 hours
[10] = 12 h, 1 µM, compound concentration 1 uM, replicate 1
[11] = 12 h, 1 µM, compound concentration 1 uM, replicate 2
[12] = 12 h, 10 µM, compound concentration 10 uM, replicate 1
[13] = 12 h, 10 µM, compound concentration 10 uM, replicate 2
[14] = 24 h, 1 µM, compound concentration 1 uM, replicate 1
[15] = 24 h, 1 µM, compound concentration 1 uM, replicate 2
[16] = 24 h, 10 µM, compound concentration 10 uM, replicate 1
[17] = 24 h, 10 µM, compound concentration 10 uM, replicate 2

Cc1ccc(NC(=O)Nc2cc(C(F)(F)F)ccc2F)cc1Nc1ccc2c(c1)NC(=O)/C2=C\c1ccc[nH]1
Growth Rate [1, 5]: 0
Growth Rate [1, 6]: 0
Growth Rate [1, 7]: 0
Growth Rate [1, 8]: 0
Growth Rate [1, 9]: 0
Growth Rate [2, 5]: 0
Growth Rate [2, 6]: 0
Growth Rate [2, 7]: 0
Growth Rate [2, 8]: 0
Growth Rate [2, 9]: 0
Growth Rate [3, 6]: 1
Growth Rate [3, 7]: 0
Growth Rate ([3]; 12 h, replicate number 2, timepoint 12 hours): 1
Growth Rate [3, 8]: 0
Growth Rate [3, 9]: 0
Population Apoptotic (%) [4, 10]: 32%
Population Fragmented Nuclei (%) [4, 10]: 15%
Population Healthy Nuclei (%) [4, 10]: 66%
Population Hoechst High Intensity Objects (%) [4, 10]: 2%
Population Membrane Permeable-Phenotype (%) [4, 10]: 87%
Population Mitochondria Different-Phenotype (%) [4, 10]: 7%
Population Mitotic Cells (%) [4, 10]: 68%
Population Normal (%) [4, 10]: 97%
Population Pyknosed Nuclei (%) [4, 10]: 18%
Population Tubulin-Different-Phenotype (%) [4, 10]: 65%
Total Cell Count [4, 10]: 153
Population Apoptotic (%) [4, 11]: 33%
Population Fragmented Nuclei (%) [4, 11]: 24%
Population Healthy Nuclei (%) [4, 11]: 57%
Population Hoechst High Intensity Objects (%) [4, 11]: 12%
Population Membrane Permeable-Phenotype (%) [4, 11]: 91%
Population Mitochondria Different-Phenotype (%) [4, 11]: 18%
Population Mitotic Cells (%) [4, 11]: 66%
Population Normal (%) [4, 11]: 87%
Population Pyknosed Nuclei (%) [4, 11]: 17%
Population Tubulin-Different-Phenotype (%) [4, 11]: 59%
Total Cell Count [4, 11]: 88
Population Apoptotic (%) [4, 12]: 22%
Population Fragmented Nuclei (%) [4, 12]: 2%
Population Healthy Nuclei (%) [4, 12]: 91%
Population Hoechst High Intensity Objects (%) [4, 12]: 2%
Population Membrane Permeable-Phenotype (%) [4, 12]: 11%
Population Mitochondria Different-Phenotype (%) [4, 12]: 22%
Population Mitotic Cells (%) [4, 12]: 77%
Population Normal (%) [4, 12]: 97%
Population Pyknosed Nuclei (%) [4, 12]: 6%
Population Tubulin-Different-Phenotype (%) [4, 12]: 27%
Total Cell Count [4, 12]: 204
Population Apoptotic (%) [4, 13]: 66%
Population Fragmented Nuclei (%) [4, 13]: 8%
Population Healthy Nuclei (%) [4, 13]: 87%
Population Hoechst High Intensity Objects (%) [4, 13]: 11%
Population Membrane Permeable-Phenotype (%) [4, 13]: 5%
Population Mitochondria Different-Phenotype (%) [4, 13]: 29%
Population Mitotic Cells (%) [4, 13]: 33%
Population Normal (%) [4, 13]: 88%
Population Pyknosed Nuclei (%) [4, 13]: 3%
Population Tubulin-Different-Phenotype (%) [4, 13]: 19%
Total Cell Count [4, 13]: 147
Population Apoptotic (%) [4, 14]: 75%
Population Fragmented Nuclei (%) [4, 14]: 14%
Population Healthy Nuclei (%) [4, 14]: 52%
Population Membrane Permeable-Phenotype (%) [4, 14]: 85%
Population Mitochondria Different-Phenotype (%) [4, 14]: 11%
Population Mitotic Cells (%) [4, 14]: 25%
Population Pyknosed Nuclei (%) [4, 14]: 32%
Population Tubulin-Different-Phenotype (%) [4, 14]: 36%
Total Cell Count [4, 14]: 205
Population Apoptotic (%) [4, 15]: 76%
Population Fragmented Nuclei (%) [4, 15]: 31%
Population Healthy Nuclei (%) [4, 15]: 44%
Population Hoechst High Intensity Objects (%) [4, 15]: 4%
Population Membrane Permeable-Phenotype (%) [4, 15]: 94%
Population Mitochondria Different-Phenotype (%) [4, 15]: 12%
Population Mitotic Cells (%) [4, 15]: 23%
Population Normal (%) [4, 15]: 95%
Population Pyknosed Nuclei (%) [4, 15]: 23%
Population Tubulin-Different-Phenotype (%) [4, 15]: 53%
Total Cell Count [4, 15]: 118
Population Apoptotic (%) [4, 16]: 26%
Population Fragmented Nuclei (%) [4, 16]: 2%
Population Healthy Nuclei (%) [4, 16]: 89%
Population Hoechst High Intensity Objects (%) [4, 16]: 1%
Population Membrane Permeable-Phenotype (%) [4, 16]: 8%
Population Mitochondria Different-Phenotype (%) [4, 16]: 22%
Population Mitotic Cells (%) [4, 16]: 73%
Population Normal (%) [4, 16]: 98%
Population Pyknosed Nuclei (%) [4, 16]: 7%
Population Tubulin-Different-Phenotype (%) [4, 16]: 31%
Total Cell Count [4, 16]: 302
Population Apoptotic (%) [4, 17]: 16%
Population Fragmented Nuclei (%) [4, 17]: 6%
Population Healthy Nuclei (%) [4, 17]: 87%
Population Hoechst High Intensity Objects (%) [4, 17]: 8%
Population Membrane Permeable-Phenotype (%) [4, 17]: 7%
Population Mitochondria Different-Phenotype (%) [4, 17]: 32%
Population Mitotic Cells (%) [4, 17]: 83%
Population Normal (%) [4, 17]: 91%
Population Pyknosed Nuclei (%) [4, 17]: 5%
Population Tubulin-Different-Phenotype (%) [4, 17]: 18%
Total Cell Count [4, 17]: 205
